The subject of series [1] is Staphylococcus aureus. The experiment in a line: Growth inhibition of methicillin-resistant Staphylococcus aureus ATCC 33591 up to 64 uM incubated for 18 hrs by broth microdilution method. It is filed as functional, organism-based. Put shortly:
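MRSA ATCC 33591 at ~5×10⁵ CFU/mL in MHB with graded compound concentrations vs DMSO; OD600 growth curves over 18 h; three experiments, triplicate wells. MIC by CLSI broth microdilution in CAMHB, 0.5-256 µg/mL, 18 h at 37 °C, lowest concentration with no visible growth.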
Background: In broth dilution the organism is exposed to a series of concentrations in liquid medium.

The target of series [2] is Coagulation factor X (Homo sapiens) (UniProt P00742). The series can be described thus: Inhibition of human F10a up to 100 uM pre-incubated for 10 mins before Pefachrome Fxa addition and measured after […] based assay.
The target of series [3] is T1, ATP-dependent Clp protease proteolytic subunit (Staphylococcus aureus (strain NCTC 8325)) (UniProt Q2G036).
T1 sequence (whole entry): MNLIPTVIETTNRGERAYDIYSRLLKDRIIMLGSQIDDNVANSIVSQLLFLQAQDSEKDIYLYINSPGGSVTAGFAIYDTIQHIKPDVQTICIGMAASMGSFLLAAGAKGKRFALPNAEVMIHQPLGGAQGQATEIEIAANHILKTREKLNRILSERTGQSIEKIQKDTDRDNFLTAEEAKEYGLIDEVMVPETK
The experiment in a line: Inhibition of ClpP in wild type Staphylococcus aureus NCTC8325 assessed as reduction in bacteria-induced hemolysis of sheep erythrocytes by measuring hemoglobin release incubated for 15 mins. Put shortly:
(§1)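 S. aureus strains grown overnight in MHB, diluted to OD600 0.05, then grown at 37 °C to OD600 ~0.6. Serially diluted inhibitor or DMSO added for 8 h more growth. Supernatant mixed 1:1 with 5% sheep erythrocytes, spun 1,500 rpm for 15 min, hemoglobin read at 545 nm. EC50 by nonlinear fit; thrice, triplicate tubes.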

Series [4] is described as follows: Toxicity in BALB/c mouse model of skin abscess infected with methicillin-resistant Staphylococcus aureus ATCC 33591 assessed as induction of adverse effects at 1.5 to 3 mg/kg injected into shaved area of skin once daily for 4 days measured every day. It is filed as organism-based. The settings on record: in vivo, other, 96 h. Put shortly:
(§2)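 Female BALB/c mice, 6-8 weeks, n=5 per group, backs shaved and depilated 1 day before; 50 µL subcutaneous 1.7 × 10⁹ CFU/mL MRSA ATCC 33591. From 6 h post-infection, 40 µL vehicle, vancomycin 3 mg/kg, or compound 1.5 or 3 mg/kg injected at infection site once daily for 4 days; weight recorded daily. Skin homogenised in saline 12 h after last dose, plated on LB agar 37 °C ≥16 h; log10 CFU/abscess; t-test.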

Series [5] is described as follows: Toxicity in BALB/c mouse model of skin abscess infected with methicillin-resistant Staphylococcus aureus ATCC 33591 assessed as effect on body weight at 1.5 to 3 mg/kg injected into shaved area of skin once daily for 4 days measured every day. It is filed as organism-based. The settings on record: in vivo, other, 96 h. In outline: as §2
The subject of series [6] is Staphylococcus aureus. The series can be described thus: Inhibition of virulence-related genes expression in methicillin-resistant Staphylococcus aureus ATCC 33591 assessed as reduction in psm expression at 4 to 16 uM by qPCR analysis relative to control. It is filed as functional, organism-based. Put shortly: (§3)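 Total RNA from 2×10⁸ CFU treated MRSA by liquid-nitrogen freeze-thaw and TRIzol; qPCR relative to gyrB endogenous control; three experiments, triplicate wells.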
(In general: Real-time PCR tracks product formation cycle by cycle.)

Series [7] can be described thus: Toxicity in BALB/c mouse model of skin abscess infected with methicillin-resistant Staphylococcus aureus ATCC 33591 assessed as increase in AST levels at 1.5 to 3 mg/kg injected into shaved area of skin once daily for 4 days. It is filed as organism-based. The settings on record: in vivo, other, 96 h. Put shortly:
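Infected BALB/c mice (n=5/group) dosed 1.5 or 3 mg/kg into the infected skin once daily for 4 days; blood collected on day 4 and day 14, centrifuged 3,500 rpm 15 min, serum biochemistry analysed.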

Series [8] deals with T1, ATP-dependent Clp protease proteolytic subunit (Staphylococcus aureus (strain NCTC 8325)). The experiment in a line: Inhibition of N-terminal His6-sumo-tagged full length Staphylococcus aureus ClpP expressed in Escherichia coli […] assessed as enzyme activity recovery level at 20-fold molar excess pre-incubated for 10 mins before Suc-LY-AMC addition and measured after 1 hr followed by dialysis up to 72 hrs by fluorescence based assay relative to control. The arrangement: scale not given: the % may be the effect or the level left. Put shortly: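 ClpP (1 μM, 100 mM Hepes pH 7.0, 100 mM NaCl) incubated 1 h at RT with 20-fold molar excess inhibitor or DMSO. Dialyzed at 4 °C, buffer changed after 6 h and then every 24 h. Aliquots assayed for peptidase activity with Suc-LY-AMC. Thrice, single sample.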

The nature of series [9]: Inhibition of AlgW (unknown origin) up to 100 uM pre-incubated for 10 mins before Abz-T-V-A-W-pNA addition and measured after 1 hr by fluorescence based assay.
The test system of series [10] is Staphylococcus aureus. The experiment in a line: Inhibition of Staphylococcus aureus NCTC8325 with delta clpP assessed as reduction in bacteria-induced hemolysis of sheep erythrocytes by measuring hemoglobin release at 0.5 to 64 uM. It is filed as functional, organism-based. In outline: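 S. aureus NCTC8325 ΔclpP grown in MHB from OD600 0.05 to ~0.6 at 37 °C, then 8 h with serially diluted inhibitor or DMSO. Culture supernatant mixed 1:1 with 5% sheep erythrocytes, centrifuged 1,500 rpm for 15 min, hemoglobin at 545 nm. Thrice, triplicate tubes.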

Series [11] has as its system Staphylococcus aureus. The series can be described thus: Inhibition of virulence-related genes expression in methicillin-resistant Staphylococcus aureus ATCC 33591 assessed as reduction in aur expression at 4 to 16 uM by qPCR analysis relative to control. It is filed as functional, organism-based. In outline:
as §3

The target of series [12] is T1, ATP-dependent Clp protease proteolytic subunit (Staphylococcus aureus (strain NCTC 8325)). The experiment in a line: Inhibition of ClpP in Staphylococcus aureus NCTC8325 with complemented deltaclpP/pYJ335::clpP (deltaclpP+) assessed as reduction in bacteria-induced hemolysis of sheep erythrocytes by measuring hemoglobin release incubated for 15 mins. Put shortly: as §1

A short description of series [13]: Induction of hemolysis in sheep erythrocytes by measuring hemoglobin release incubated for 15 mins. It is filed as cell-based, Ovis aries, Erythrocyte. In outline: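 Serially diluted compound mixed directly with 2% sheep erythrocytes in 10 mM Tris pH 7.4, 0.9% NaCl. Buffer served as negative and water as positive control. After 1,500 rpm, 15 min spin, released hemoglobin read at 545 nm. Three experiments, triplicate tubes.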

In series [14] the test system is Staphylococcus aureus. The experiment in a line: Inhibition of virulence-related genes expression in methicillin-resistant Staphylococcus aureus ATCC 33591 assessed as reduction in RNAIII effector, expression at 16 uM by qPCR analysis relative to control. It is filed as functional. Put shortly: as §3
Series [15] addresses T2, ATP-dependent Clp protease proteolytic subunit (Staphylococcus aureus (strain NCTC 8325), UniProt Q2G036).
T2 sequence (Q2G036 whole entry): T1 sequence (whole entry)
The series can be described thus: Binding affinity to N-terminal His6-sumo-tagged full length Staphylococcus aureus ClpP expressed in Escherichia coli […] assessed as shifting of melting peak of SaClpP by differential scanning calorimetry analysis. In outline: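 DSC: 0.5 mg/mL (25 µM) SaClpP with 100 µM compound or two-fold dilution series, RT; scanned 30-90 °C at 1 °C/min, buffer-buffer scan subtracted; Tm from thermogram peak maximum; single run.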

Activity calls are given as the source filed them. No cut-off for these calls is given here.

Experimental findings from ChEMBL document CHEMBL4402562, “Discovery of Novel Peptidomimetic Boronate ClpP Inhibitors with Noncanonical Enzyme Mechanism as Potent Virulence Blockers in Vitro and in Vivo” (J Med Chem, 2020) are described below.

Coagulation factor X (Homo sapiens), sequence (P00742 41-179 limits assumed): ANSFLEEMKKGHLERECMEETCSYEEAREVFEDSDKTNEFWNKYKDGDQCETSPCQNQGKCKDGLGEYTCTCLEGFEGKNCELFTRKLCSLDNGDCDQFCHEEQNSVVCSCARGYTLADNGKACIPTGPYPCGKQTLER
Coagulation factor X (Homo sapiens), sequence (P00742 235-488 limits assumed): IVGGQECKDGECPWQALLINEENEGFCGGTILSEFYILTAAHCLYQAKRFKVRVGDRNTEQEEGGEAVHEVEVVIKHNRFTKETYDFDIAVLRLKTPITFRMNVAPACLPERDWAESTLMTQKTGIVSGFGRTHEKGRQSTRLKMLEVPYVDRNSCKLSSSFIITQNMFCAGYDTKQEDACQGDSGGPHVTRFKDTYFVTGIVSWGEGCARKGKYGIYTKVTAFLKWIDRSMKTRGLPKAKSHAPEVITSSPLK

Broadly, the HC50 is the concentration giving 50% haemolysis. `CC(C)C[C@H](NC(=O)[C@H](Cc1c[nH]c2ccccc12)NC(=O)c1cc(Cl)ccc1Cl)B(O)O`: in the series with Staphylococcus aureus [1], the “growth inhibition (GI)” value is “inactive”. In addition, the inhibition entry (in [2]; in series [9]; with Staphylococcus aureus [10]) was “inactive” in each case. In addition, the inhibition entry in [3] and in [12] was “Dose-dependent effect” each time. For the same compound, the Activity entry is “Non-Toxic” in [4], “Non-Toxic” in series [5], “Toxic” in series [7] and 100% in series [8]. Further, the inhibition result in the series with Staphylococcus aureus [6] and with Staphylococcus aureus [11] was “Active” each time. Also, in [13], the HC50 at 0.25 h is above 500 µM. The “fold change (FC)” value with Staphylococcus aureus [14] is on record as above 10. In series [15], the EC50 was determined as 1270 nM.
